Reference: ChEMBL document CHEMBL1629705, “PSI-7851, a pronucleotide of beta-D-2'-deoxy-2'-fluoro-2'-C-methyluridine monophosphate, is a potent and pan-genotype inhibitor of hepatitis C virus replication” (Antimicrob Agents Chemother, 2010)
The source made the active and inactive calls. The calls are words filed in the database; no cut-off is given here.

Key:
[1] = Cytotoxicity against human myeloid progenitor cells after 14 to 16 days by colony formation assay; assay type: cell-based
Outline: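 Normal human bone marrow erythroid and myeloid progenitors, 2 × 10^4 cells per culture in methylcellulose with rh-SCF 50 ng/ml, rh-IL-3 10 ng/ml, rh-GM-CSF 10 ng/ml and rh-EPO 3 U/ml. Compound up to 50 μM, DMSO control 0.1%, 14–16 days.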

[2] = Cytotoxicity against human BxPC3 cells assessed as effect on cellular GAPDH RNA level after 8 days by quantitative real-time PCR; assay type: cell-based, BXPC-3
[3] = system: Hepatitis C virus; experiment: Antiviral activity against Hepatitis C virus assessed as clearance of HCV from replicon cells at 2 uM; assay type: functional, organism-based; conditions: Hepacivirus hominis
Outline: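 ET-lunet replicon cells, 1 × 10^5/well, no G418, with compound at 0.1, 1 or 2 μM (final DMSO 0.5%). Passaged 1:3 or 1:4 every 3–4 days for 3 weeks with fresh compound, then 3 more weeks with 0.25 mg/ml G418 and no inhibitor. HCV RNA by RT-PCR normalized to rRNA (ΔΔCt vs DMSO) at each passage. Crystal violet colony staining at 6 weeks.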

[4] = system: Hepatitis C virus; experiment: Antiviral activity against Hepatitis C virus harboring wild-type NS5B infected in human HuH7 cells by luciferase-based replicon assay; assay type: functional, Hepacivirus hominis; conditions: Huh-7

CC(C)OC(=O)[C@H](C)NP(=O)(OC[C@H]1O[C@@H](n2ccc(=O)[nH]c2=O)[C@](C)(F)[C@@H]1O)Oc1ccccc1 (some centres undefined)
CC50 [1]: > 50 µM | CC50 at 192 h [2]: > 100 µM | Activity [3]: Active | EC90 [4]: 0.45 µM
